In ChEMBL document CHEMBL1131139, “Synthesis and antibacterial activity of ketolides (6-O-methyl-3-oxoerythromycin derivatives): a new class of antibacterials highly potent against macrolide-resistant and -susceptible respiratory pathogens” (1998):
Converted amounts (≈) assume the structure as drawn.

What was measured:
Assay type in all cases: functional
Haemophilus influenzae [1] = assay: In vitro inhibitory activity against Haemophilus influenzae (351CB12)
In short: (§1)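 Two-fold agar dilution on Mueller-Hinton agar (pH 7.4). Inoculum from overnight plate cultures suspended in Mueller-Hinton broth, adjusted to 10^9 CFU/mL, diluted 1:200 and spotted by multipoint inoculator at about 10^4 CFU/spot. Plates incubated 37 °C for 20 h. MIC taken as lowest concentration with no visible growth.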

Streptococcus pneumoniae [2] = assay: In vitro inhibitory activity against Streptococcus pneumoniae (032UC1); in short: as §1
[3] = tested on: Staphylococcus epidermidis; assay: In vitro inhibitory activity against Staphylococcus epidermidis (EryRi 012GO11i); in short: as §1
Staphylococcus aureus [4] = assay: In vitro inhibitory activity against Staphylococcus aureus (EryRc 011CB20); in short: as §1
Streptococcus pneumoniae [5] = assay: In vitro inhibitory activity against Streptococcus pneumoniae (EryRi 030SJ5i); in short: as §1
Staphylococcus aureus [6] = assay: In vitro inhibitory activity against Staphylococcus aureus (EryRi 011GO25i); in short: as §1
Haemophilus influenzae [7] = assay: In vitro inhibitory activity against Haemophilus influenzae (351HT3); in short: as §1
Escherichia coli = assay: In vitro inhibitory activity against Escherichia coli (250 UC5); in short: as §1
Streptococcus pneumoniae [8] = assay: In vitro inhibitory activity against Streptococcus pneumoniae (EryRc 030SJ1); in short: as §1
Staphylococcus aureus [9] = assay: In vitro inhibitory activity against Staphylococcus aureus (011UC4); in short: as §1
Streptococcus pyogenes = assay: In vitro inhibitory activity against Streptococcus pyogenes (02A1UC1); in short: as §1

MIC (Haemophilus influenzae [1]) | MIC (Streptococcus pneumoniae [2]) | MIC [3] | MIC (Staphylococcus aureus [4]) | MIC (Streptococcus pneumoniae [5]) | MIC (Staphylococcus aureus [6]) | MIC (Haemophilus influenzae [7]) | MIC (Escherichia coli) | MIC (Streptococcus pneumoniae [8]) | MIC (Staphylococcus aureus [9]) | MIC (Streptococcus pyogenes) | SMILES
2.5 µg/mL (≈ 3.02 µM) | 0.02 µg/mL (≈ 0.0242 µM) | 0.08 µg/mL (≈ 0.0967 µM) | 40 µg/mL (≈ 48.4 µM) | 0.02 µg/mL (≈ 0.0242 µM) | 0.08 µg/mL (≈ 0.0967 µM) | 1.2 µg/mL (≈ 1.45 µM) | 40 µg/mL (≈ 48.4 µM) | 0.08 µg/mL (≈ 0.0967 µM) | 0.04 µg/mL (≈ 0.0484 µM) | 0.02 µg/mL (≈ 0.0242 µM) | CC[C@H]1OC(=O)[C@H](C)C(=O)[C@H](C)[C@@H](O[C@@H]2O[C@H](C)C[C@H](N(C)C)[C@H]2O)[C@](C)(OC)C[C@@H](C)C(=O)[C@H](C)[C@H]2N(NCCCc3ccnc4ccc(OC)cc34)C(=O)O[C@]12C
20 µg/mL (≈ 34 µM) | 0.15 µg/mL (≈ 0.255 µM) | 5 µg/mL (≈ 8.51 µM) | 40 µg/mL (≈ 68.1 µM) | 40 µg/mL (≈ 68.1 µM) | 40 µg/mL (≈ 68.1 µM) | 20 µg/mL (≈ 34 µM) | 40 µg/mL (≈ 68.1 µM) | 40 µg/mL (≈ 68.1 µM) | 0.3 µg/mL (≈ 0.51 µM) | 0.6 µg/mL (≈ 1.02 µM) | CC[C@H]1OC(=O)[C@H](C)C(=O)[C@H](C)[C@@H](O[C@@H]2O[C@H](C)C[C@H](N(C)C)[C@H]2O)[C@](C)(OC)C[C@@H](C)C(=O)[C@H](C)[C@@H](O)[C@]1(C)O
2.5 µg/mL (≈ 3.29 µM) | 0.02 µg/mL (≈ 0.0263 µM) | 0.15 µg/mL (≈ 0.197 µM) | 40 µg/mL (≈ 52.6 µM) | 0.3 µg/mL (≈ 0.395 µM) | 0.6 µg/mL (≈ 0.789 µM) | 5 µg/mL (≈ 6.58 µM) | 40 µg/mL (≈ 52.6 µM) | 10 µg/mL (≈ 13.2 µM) | 0.15 µg/mL (≈ 0.197 µM) | 0.04 µg/mL (≈ 0.0526 µM) | CC[C@H]1OC(=O)[C@H](C)C(=O)[C@H](C)[C@@H](O[C@@H]2O[C@H](C)C[C@H](N(C)C)[C@H]2O)[C@](C)(OC)C[C@@H](C)C(=O)[C@H](C)[C@H]2N(CCN(C)Cc3ccccc3)C(=O)O[C@]12C
10 µg/mL (≈ 14.6 µM) | 20 µg/mL (≈ 29.2 µM) | 5 µg/mL (≈ 7.29 µM) | 40 µg/mL (≈ 58.3 µM) | 2.5 µg/mL (≈ 3.64 µM) | 2.5 µg/mL (≈ 3.64 µM) | 40 µg/mL (≈ 58.3 µM) | 40 µg/mL (≈ 58.3 µM) | 0.3 µg/mL (≈ 0.437 µM) | 0.6 µg/mL (≈ 0.875 µM) | 0.04 µg/mL (≈ 0.0583 µM) | CC[C@H]1OC(=O)[C@H](C)C(=O)[C@H](C)[C@@H](O[C@@H]2O[C@H](C)C[C@H](N(C)C)[C@H]2O)[C@](C)(OC)C[C@@H](C)/C(=N\OCCN2CCC2)[C@H](C)[C@@H](O)[C@]1(C)O
40 µg/mL | 40 µg/mL | 40 µg/mL | 40 µg/mL | 40 µg/mL | 40 µg/mL | 40 µg/mL | 40 µg/mL | 40 µg/mL | 40 µg/mL | 40 µg/mL | CC[C@H]1OC(=O)[C@H](C)C(=O)[C@H](C)[C@@H](O[C@@H]2O[C@H](C)C[C@H](N(C)C)[C@H]2O)[C@](C)(OC)C[C@@H](C)/C(=N\OC[C@@H](N)C(=O)[O-])[C@H](C)[C@@H](O)[C@]1(C)O.[K+]
0.6 µg/mL (≈ 0.746 µM) | 0.08 µg/mL (≈ 0.0995 µM) | 0.6 µg/mL (≈ 0.746 µM) | 40 µg/mL (≈ 49.7 µM) | 0.3 µg/mL (≈ 0.373 µM) | 0.6 µg/mL (≈ 0.746 µM) | 5 µg/mL (≈ 6.22 µM) | 40 µg/mL (≈ 49.7 µM) | 1.2 µg/mL (≈ 1.49 µM) | 0.3 µg/mL (≈ 0.373 µM) | 0.08 µg/mL (≈ 0.0995 µM) | CC[C@H]1OC(=O)[C@H](C)C(=O)[C@H](C)[C@@H](O[C@@H]2O[C@H](C)C[C@H](N(C)C)[C@H]2O)[C@](C)(OC)C[C@@H](C)/C(=N\OC2CCCN(CCCc3ccccc3)C2)[C@H](C)[C@@H](O)[C@]1(C)O (some centres undefined)
10 µg/mL (≈ 13.7 µM) | 0.3 µg/mL (≈ 0.41 µM) | 1.2 µg/mL (≈ 1.64 µM) | 40 µg/mL (≈ 54.7 µM) | 20 µg/mL (≈ 27.4 µM) | 2.5 µg/mL (≈ 3.42 µM) | 40 µg/mL (≈ 54.7 µM) | 40 µg/mL (≈ 54.7 µM) | 40 µg/mL (≈ 54.7 µM) | 1.2 µg/mL (≈ 1.64 µM) | 0.15 µg/mL (≈ 0.205 µM) | CC[C@H]1OC(=O)[C@H](C)C(=O)[C@H](C)[C@@H](O[C@@H]2O[C@H](C)C[C@H](N(C)C)[C@H]2O)[C@](C)(OC)C[C@@H](C)C(=O)[C@H](C)[C@H]2N(CCCc3ccccc3)C(=O)O[C@]12C
10 µg/mL (≈ 14.5 µM) | 10 µg/mL (≈ 14.5 µM) | 0.15 µg/mL (≈ 0.218 µM) | 40 µg/mL (≈ 58.1 µM) | 1.2 µg/mL (≈ 1.74 µM) | 0.3 µg/mL (≈ 0.436 µM) | 40 µg/mL (≈ 58.1 µM) | 40 µg/mL (≈ 58.1 µM) | 40 µg/mL (≈ 58.1 µM) | 0.15 µg/mL (≈ 0.218 µM) | 0.04 µg/mL (≈ 0.0581 µM) | CCCNCCO/N=C1\[C@H](C)C[C@@](C)(OC)[C@H](O[C@@H]2O[C@H](C)C[C@H](N(C)C)[C@H]2O)[C@@H](C)C(=O)[C@@H](C)C(=O)O[C@H](CC)[C@@](C)(O)[C@H](O)[C@H]1C
5 µg/mL (≈ 7.44 µM) | 0.02 µg/mL (≈ 0.0298 µM) | 6 µg/mL (≈ 8.93 µM) | 40 µg/mL (≈ 59.5 µM) | 40 µg/mL (≈ 59.5 µM) | 5 µg/mL (≈ 7.44 µM) | 10 µg/mL (≈ 14.9 µM) | 40 µg/mL (≈ 59.5 µM) | 10 µg/mL (≈ 14.9 µM) | 0.15 µg/mL (≈ 0.223 µM) | 0.04 µg/mL (≈ 0.0595 µM) | CC[C@H]1OC(=O)[C@H](C)C(=O)[C@H](C)[C@@H](O[C@@H]2O[C@H](C)C[C@H](N(C)C)[C@H]2O)[C@](C)(OC)C[C@@H](C)/C(=N\OC2CCNC2)[C@H](C)[C@@H](O)[C@]1(C)O (some centres undefined)
